Screening results (PubChem BioAssay)
Beta cell apopt: blocks beta cell apoptosis; INS-1E cytokine-induced death, ATP luminescence, 48 h; percent of positive-control rescue, neutral wells zero; protection from apoptosis, % (no concentration beside the values); AID 435005; 300,000 tested, 0.8% active;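 active means Every replicate reaches about 75%, or at least half do and their mean reaches it too, limit read from the data; inconclusive means At least half of replicates reach the limit but their mean does not; inactive means Under half of replicates reach the limit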;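 further: 0% = cytokine-treated negative control wells and 100% = positive control rescue; higher means more ATP so stronger rescue from cytokine killing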
MC4R antagonist: blocks human MC4R cAMP signaling; P32245; MC4R-expressing cells, MTII-stimulated cAMP, LANCE TR-FRET; inhibition, % at 6.5 µM; 360,000 tested, 0.48% active; AID 540295;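 active means inhibition above its plate's cutoff, the mean of tested wells on that plate plus 3 SD, cut at about 29% in these data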;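 further: 0% = Melanotan II alone and 100% = Melanotan II plus saturating MCL0020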
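Assay system: human MC4R-expressing U2OS cells; reagent: Melanotan II stimulation of cells; dosing: 6.5 µM single dose; timing: compound 30 min, challenge 1 h, detection 1 h; signal: TR-FRET cAMP assay; replicates: one well per compound, no replicates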
MC4R ag barr: agonists of human melanocortin 4 receptor (MC4R) beta-arrestin. P32245. U2OS MC4R beta-arrestin complementation, luminescence; percent of melanotan II response, DMSO zero. activation, % at 8.9 µM. 360,000 tested, 0.98% active;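 active means activation above a per-plate cutoff, the mean activation of sample wells on that plate plus 3 SD, cut at about 8% in these data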
CSC inhib: cancer stem cell inhibition | cancer stem cell-like cells viability, luminescence | inhibition, % at 7.5 µM | 300,000 tested, 1.1% active | AID 2717; in the data active means inhibition above about 75%; inconclusive means no clear call, values can overlap the other calls; tested in HMLE shEcad cells
TMEM16A act: activators or potentiators of mouse TMEM16A chloride channel | B-score at 10 µM | 340,000 tested, 0.3% active | Q8BHY3 | HEK293 TMEM16A/YFP-H148Q/I152L, iodide quench fluorescence; stronger effect = lower value;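 active means fluorescence-ratio B-score plate-corrected deviation score at least 3 library SD below zero, with starting fluorescence score within 5 deviations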;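 further: channel opened by trigger with iodide after compound preincubation; score built on the fluorescence ratio of max minus min over baseline; more negative score means more quench and so TMEM16A activation or potentiation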
Target sequence (Q8BHY3 whole entry, looked up): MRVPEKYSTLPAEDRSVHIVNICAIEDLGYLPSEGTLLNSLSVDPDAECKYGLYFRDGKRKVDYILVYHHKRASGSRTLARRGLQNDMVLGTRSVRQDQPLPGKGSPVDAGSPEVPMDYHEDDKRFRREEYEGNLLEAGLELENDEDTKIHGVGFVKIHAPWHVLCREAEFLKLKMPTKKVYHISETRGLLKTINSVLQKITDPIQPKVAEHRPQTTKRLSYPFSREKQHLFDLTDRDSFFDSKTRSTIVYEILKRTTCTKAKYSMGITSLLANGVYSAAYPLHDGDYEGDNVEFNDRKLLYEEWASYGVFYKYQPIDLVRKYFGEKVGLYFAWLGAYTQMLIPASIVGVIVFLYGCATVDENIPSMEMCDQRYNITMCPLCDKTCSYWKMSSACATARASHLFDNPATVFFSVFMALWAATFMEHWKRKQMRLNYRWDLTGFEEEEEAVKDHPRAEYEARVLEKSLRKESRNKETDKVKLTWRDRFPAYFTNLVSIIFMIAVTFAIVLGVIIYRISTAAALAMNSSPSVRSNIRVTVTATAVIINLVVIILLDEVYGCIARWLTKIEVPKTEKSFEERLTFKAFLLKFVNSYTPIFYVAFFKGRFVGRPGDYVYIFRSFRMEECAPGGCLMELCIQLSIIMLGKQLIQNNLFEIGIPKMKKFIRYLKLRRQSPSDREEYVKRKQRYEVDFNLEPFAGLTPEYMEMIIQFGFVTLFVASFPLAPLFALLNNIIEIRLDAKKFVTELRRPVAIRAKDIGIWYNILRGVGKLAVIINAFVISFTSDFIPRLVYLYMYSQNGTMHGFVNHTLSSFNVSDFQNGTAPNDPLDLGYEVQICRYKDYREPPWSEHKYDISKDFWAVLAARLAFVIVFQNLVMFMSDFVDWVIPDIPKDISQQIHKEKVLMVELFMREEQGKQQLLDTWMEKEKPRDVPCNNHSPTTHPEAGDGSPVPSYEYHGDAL
ANO1 block: mouse TMEM16A channel inhibition, primary screen; Q8BHY3; HEK293 TMEM16A/YFP iodide influx fluorescence, ionomycin; normalized B-score (activity score, 25-100; higher = stronger inhibition) at 10 µM; 310,000 tested, 1.2% active; AID 588511;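 active means ratio plate-corrected score three or more library SD toward inhibition, starting fluorescence score within five deviations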;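 further: score derived from kinetic fluorescence span divided by baseline fluorescence per well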
TMEM16A reconf: reconfirmed blocker of mouse TMEM16A calcium-activated chloride channel | 2,300 tested, 39% active | HEK293 TMEM16A/YFP-H148Q, iodide quench fluorescence; ionomycin added to raise cell calcium | shares compounds with ANO1 block | inhibition, % at 10 µM | AID 652189;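 active means mean duplicate percent inhibition, scaled so buffer wells are 0 and the reference blocker 100, over three buffer SD above buffer mean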
HEK293 Ca mobil: calcium mobilization counter-screen hit for TMEM16A inhibitor series; shares compounds with ANO1 block; AID 652231; 2,300 tested, 2% active; calcium response (% of ionomycin), % at 10 µM; TMEM16A/YFP HEK293, Fluo4 calcium mobilization;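 active means duplicate-averaged calcium signal over 20% of the ionomycin maximum, relative to buffer baseline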;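 further: each well's signal is peak minus trough fluorescence divided by its pre-addition baseline; 0% = buffer wells and 100% = ionomycin wells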
Parental YFP cnt: counter-screen for TMEM16A inhibitors: effect in parental YFP-HEK293 cells; shares compounds with ANO1 block; 2,300 tested, under 10 active; AID 652233; YFP ratio F(max-min)/F0 at 10 µM; iodide YFP quench, ionomycin;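 active means yellow fluorescent protein signal ratio exceeding the buffer control mean by over 5 SD of those controls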;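 further: ratio is mean of duplicate wells from kinetic YFP trace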
ClC-1 inh: rat ClC-1 inhibition, TMEM16A specificity screen | shares compounds with ANO1 block | CHO ClC-1-YFP, iodide influx fluorescence quench; iodide control reads 0, buffer control 100 | ratio percent, % at 10 µM | 2,300 tested, under 10 active;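 active means duplicate-mean ratio percent above the mean of iodide-only control wells, which defines zero, plus 5 of their SD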;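 further: higher percent means stronger block of ClC-1 iodide influx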
Starred values were filed as active, the others as inactive; i = inactive; ? = inconclusive; · = not tested or not shown. Shown are actives, neighbours in structure and some others; about 3.8% of the full set was active somewhere.

SMILES	Beta cell apopt	MC4R antagonist	MC4R ag barr	CSC inhib	TMEM16A act	ANO1 block	TMEM16A reconf	HEK293 Ca mobil	Parental YFP cnt	ClC-1 inh
O=C(COC(=O)COc1ccccc1)Nc1ncc([N+](=O)[O-])s1	-5	-1	-5	·	i	·	·	·	·	·
O=C(O)CCCN1C(=O)/C(=C\c2ccccc2OCc2ccccc2)SC1=S	-7	10	0	12	i	25*	i	i	-1.2	-34
COc1ccc(-c2cnc3c(c2)C(=O)N([C@H](C)CO)C[C@@H](C)[C@@H](CN(C)C(=O)NC2CCCC2)O3)cc1	·	-1	-1	·	·	·	·	·	·	·
COc1c(C)cc(Br)cc1C(=O)Nc1ccc(Cc2ccncc2)cc1	1	-6	-2	-1	i	100*	i	i	-0.9	-10
C=CCc1ccc(OCCOCCOc2ccccc2[N+](=O)[O-])c(OC)c1	-2	1	-2	4	i	100*	i	i	-1.1	-11
O=C(OCC(=O)N1CCC(Cc2ccccc2)CC1)c1ccc(O)cc1	·	4	-2	·	·	·	·	·	·	·
Cn1cccc1/C=N/NC(=O)c1cccs1	-3	-7	0	-1	i	i	·	·	·	·
Cc1nnsc1C(=O)NC1CCCc2c1cnn2-c1ccccc1F (centres undefined)	45	1	1	-20	i	100*	i	i	-1.3	-6
Cc1ccc(-c2nn(-c3ccccc3)cc2CC(=S)N2CCOCC2)cc1	0	11	0	-5	i	i	·	·	·	·
O=C(OCc1ccccc1Cl)c1ccccc1C(=O)c1ccccc1	-5	-7	4	5	i	100*	i	i	-0.92	-18
Cc1cccc(C)c1OCc1cc(C(=O)N2CCC(c3ccncc3)CC2)no1	·	2	-1	-8	i	25*	21%*	i	-1	-22
Cc1ccc(CNC(=O)c2cc(Cl)cc(Cl)c2)n1C	-2	3	-1	-7	·	i	·	·	·	·
CCOC(=O)C(C)NC(=O)CCc1nnc2ccc(N3CCC(C)CC3)nn12 (centres undefined)	-4	10	0	-8	i	i	·	·	·	·
O=C(Nc1cc(Cl)cc(Cl)c1)C(c1ccccc1)N1CCCCC1 (centres undefined)	0	-2	7	20	i	i	·	·	·	·
CCOc1ccc2c(c1)C(=NNC(=O)c1ccccn1)c1cc(OCC)ccc1-2	·	1	-2	·	i	·	·	·	·	·
Cc1nc2c(cc(Oc3ccc(S(=O)(=O)N4CCOCC4)cn3)c3ccsc32)s1	7	2	-1	-11	i	25*	i	i	-1	-19
COc1cc([N+](=O)[O-])ccc1NC(=O)COC(=O)c1n[nH]c2ccccc12	-3	3	1	-10	i	i	·	·	·	·
Cn1c2ccccc2c(=O)c2ccc(NCCc3cccs3)cc21	13	3	2	53	i	·	·	·	·	·
COc1cccc(-c2nnn(CC(=O)N3CCCCC3)n2)c1	-2	0	-2	-9	i	i	·	·	·	·
CC(C)c1ccc(S(=O)(=O)/N=C2\C=C(NS(=O)(=O)c3ccccc3)C(=O)c3ccccc32)cc1	·	7	2	-9	i	100*	91%*	i	-0.92	-24
S=C(NCCSCc1ccc(Cl)cc1Cl)Nc1ccccc1	0	-10	1	53	i	100*	23%*	i	-0.96	-19
Cc1csc(NC(=O)c2ccc(Cn3nc(C)c(Br)c3C)o2)n1	24	1	-1	51	i	100*	25%*	i	-0.83	-18
COc1ccc(NC(=O)C2(C)CCN2Cc2ccc3ccccc3c2)cc1OC (centres undefined)	·	15	1	·	·	·	·	·	·	·
NS(=O)(=O)c1ccc(NC(=S)NC(=O)C2CCCC2)cc1	-6	-3	0	12	i	i	·	·	·	·
CCOc1ccc2ccccc2c1C1NC(=O)NC(C)=C1C(=O)OCCOC (centres undefined)	-6	-4	-2	-6	i	i	·	·	·	·
SMILES	Beta cell apopt	MC4R antagonist	MC4R ag barr	CSC inhib	TMEM16A act	ANO1 block	TMEM16A reconf	HEK293 Ca mobil	Parental YFP cnt	ClC-1 inh
CN(C)S(=O)(=O)c1cccc(COC(=O)c2ccc(Cl)cc2O)c1	-8	5	4	-1	i	100*	28%*	i	-0.88	-24
O=C(c1cc(COc2c(F)cccc2F)on1)N1CCC(c2ccncc2)CC1	53	6	-1	16	i	25*	i	i	-1.2	-22
Cc1ccc(Nc2nc(N)c3ccccc3n2)cc1C	37	1	1	30	i	i	·	·	·	·
CCOC(=O)N1CCC(NC(=O)C(CC(C)C)NC(=O)C2CCC(C)CC2)CC1 (centres undefined)	-6	0	1	-11	i	100*	i	i	-1.1	-2
CCOC(=O)C1CCN(C(=O)c2ccc3nc(-c4ccc(OC)cc4)c(-c4ccc(OC)cc4)nc3c2)CC1	18	5	-4	0	i	i	·	·	·	·
CCc1c(C)c(C#N)c2[nH]c3ccccc3n2c1=S	6	17	-2	12	i	100*	34%*	i	-0.85	-21
C/C(=N\Nc1nc(-c2ccccc2O)nc2ccccc12)c1ccccc1	17	2	2	-12	i	i	·	·	·	·
Cc1ccc(S(=O)(=O)NCC(=O)NCC(=O)N(C)Cc2ccc(Br)s2)cc1C	·	4	-3	·	·	·	·	·	·	·
COc1ccc(CCNC(=S)N2CCC(Cc3ccccc3)CC2)cc1OC	6	4	-3	11	i	100*	i	i	-1	-14
CC1(C)Cc2c(sc3nc(-c4ccccc4)n(N)c(=O)c23)CO1	9	-3	-2	-8	i	i	·	·	·	·
COc1ccccc1OCc1nc(C#N)c(NCCCn2ccnc2)o1	-1	6	5	6	i	i	·	·	·	·
CCn1c(SCC(=O)N2CCOCC2)nc2oc3c(Cl)cc(Cl)cc3c(=O)c2c1=O	·	·	·	40	·	i	32%*	i	-0.31	10
CCCCCCNc1cc2n(c(=O)n1)CCc1cc(OC)c(OC)cc1-2	12	-9	2	0	i	i	i	i	-1	-12
